Reference: ChEMBL document CHEMBL1158495, “Quinolone carboxylic acids as a novel monoketo acid class of human immunodeficiency virus type 1 integrase inhibitors” (J Med Chem, 2009)

Tests used:
[1] = target: Human immunodeficiency virus type 1 integrase (Human immunodeficiency virus 1, UniProt Q7ZJM1); test: Inhibition of HIV1 integrase strand transfer activity
[2] = tested on: Human immunodeficiency virus 1; test: Antiviral activity against HIV1 3B infected in human MT4 cells assessed as inhibition of viral replication after 5 days by MTT assay; assay type: functional, organism-based; conditions: Human immunodeficiency virus 1, 3B, MT4, 120 h
In short: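 MT-4 human T lymphoid cells at 1 × 10^5 cells/mL in RPMI 1640 with 10% FBS, penicillin and streptomycin; infected with strain IIIb at multiplicity 0.01, compounds added, 37 °C for 5 days. Viability read by MTT (7.5 mg/mL solution), formazan dissolved in acidic isopropanol with 4% Triton-X, absorbance at 595 nm.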

[3] = Cytotoxicity against human MT4 cells after 5 days by MTT assay; assay type: cell-based
In short: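 Uninfected MT-4 cells at 1 × 10^5 cells/mL in RPMI 1640 with 10% FBS, penicillin and streptomycin, exposed to compounds at 37 °C for 5 days. Viability by MTT (7.5 mg/mL solution); formazan taken up in acidic isopropanol containing 4% Triton-X, read at 595 nm.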

[4] = tested on: Human immunodeficiency virus 1; test: Antiviral activity against HIV1 infected in human PBMN cells assessed as inhibition of viral replication in presence of 50% human serum; assay type: functional; conditions: Human immunodeficiency virus 1, PBMN

Human immunodeficiency virus type 1 integrase, sequence (Q7ZJM1 whole entry): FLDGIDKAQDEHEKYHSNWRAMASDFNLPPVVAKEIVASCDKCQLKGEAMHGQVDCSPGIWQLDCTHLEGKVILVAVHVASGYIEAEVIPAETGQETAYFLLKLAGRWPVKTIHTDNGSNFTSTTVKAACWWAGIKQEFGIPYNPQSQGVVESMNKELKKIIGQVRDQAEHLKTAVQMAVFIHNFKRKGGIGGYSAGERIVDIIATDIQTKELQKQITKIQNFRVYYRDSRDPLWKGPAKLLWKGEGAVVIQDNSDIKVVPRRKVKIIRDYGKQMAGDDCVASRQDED

Row | Compound | IC50 [1] | EC50 [2] | CC50 at 120 h [3] | EC90 [4]
1 | COc1cc2c(cc1Cc1cccc(Cl)c1F)c(=O)c(C(=O)O)cn2[C@H](CO)C1CCCCC1 | 6.7 nM | 2.8 nM | 3000 nM | 
2 | O=C(O)c1c[nH]c2ccc(Cc3c(Cl)cccc3Cl)cc2c1=O | 370 nM | > 6000 nM | 14900 nM | 
3 | NC(=O)Cn1cc(C(=O)O)c(=O)c2cc(Cc3cccc(Cl)c3Cl)ccc21 | 35 nM | 540 nM | 22600 nM | 
4 | CC(C)n1cc(C(=O)O)c(=O)c2cc(Cc3cccc(Cl)c3Cl)ccc21 | 26 nM | 330 nM | > 6000 nM | 
5 | CCCCn1cc(C(=O)O)c(=O)c2cc(Cc3cccc(Cl)c3Cl)ccc21 | 65 nM | 2340 nM | 15000 nM | 
6 | O=C(O)c1c[nH]c2ccc(Cc3ccc(Cl)cc3)cc2c1=O | > 100000 nM | > 6000 nM | > 6000 nM | 
7 | O=C(O)c1cn(CCO)c2ccc(Cc3cccc(Cl)c3Cl)c(F)c2c1=O | 84 nM | 1680 nM | 14300 nM | 
8 | N#Cc1cc2c(cc1Cc1cccc(Cl)c1Cl)c(=O)c(C(=O)O)cn2CCO | 50 nM | 2000 nM | 13900 nM | 
9 | Cc1cc2c(cc1Cc1cccc(Cl)c1Cl)c(=O)c(C(=O)O)cn2CCO | 41 nM | 180 nM | > 30000 nM | 
10 | CC(C)[C@@H](CO)n1cc(C(=O)O)c(=O)c2cc(Cc3cccc(Cl)c3F)ccc21 |  | 7.5 nM | 14000 nM | 
11 | CCn1cc(C(=O)O)c(=O)c2cc(Cc3cccc(Cl)c3Cl)ccc21 | 31 nM | 290 nM | 16200 nM | 
12 | CC[C@@H](CO)n1cc(C(=O)O)c(=O)c2cc(Cc3cccc(Cl)c3F)ccc21 | 9 nM | 17.1 nM | 13000 nM | 
13 | COc1cc2c(cc1Cc1cccc(Cl)c1F)c(=O)c(C(=O)O)cn2[C@@H](CO)C(C)C |  | 109 nM | 4200 nM | 
14 | CCC[C@@H](CO)n1cc(C(=O)O)c(=O)c2cc(Cc3cccc(Cl)c3F)c(OC)cc21 | 5.8 nM | 1.3 nM | 3100 nM | 
15 | CC(C)(C)[C@@H](CO)n1cc(C(=O)O)c(=O)c2cc(Cc3cccc(Cl)c3F)ccc21 | 6 nM | 1.3 nM | 14400 nM | 
16 | O=C(O)CCn1cc(C(=O)O)c(=O)c2cc(Cc3cccc(Cl)c3Cl)ccc21 | 38 nM | > 30000 nM | > 30000 nM | 
17 | COc1cc2c(cc1Cc1cccc(Cl)c1F)c(=O)c(C(=O)O)cn2CCO |  | 20 nM | 5300 nM | 
18 | O=C(O)c1cn(CCO)c2cc(F)c(Cc3cccc(Cl)c3Cl)cc2c1=O | 25 nM | 130 nM | 9800 nM | 
19 | CCCn1cc(C(=O)O)c(=O)c2cc(Cc3cccc(Cl)c3Cl)ccc21 | 55 nM | 640 nM | 15600 nM | 
20 | O=C(O)c1c[nH]c2ccc(Cc3cc(Cl)ccc3Cl)cc2c1=O | 250 nM | > 6000 nM | 13200 nM | 
21 | COc1cc2c(cc1Cc1cccc(Cl)c1Cl)c(=O)c(C(=O)O)cn2CCO | 12 nM | 60 nM | 4200 nM | 
22 | O=C(O)c1cn(CCO)c2ccc(Cc3cccc(Cl)c3Cl)cc2c1=O | 21 nM | 100 nM | > 6000 nM | 
23 | O=C(O)c1cn(CCO)c2cc(C(F)(F)F)c(Cc3cccc(Cl)c3Cl)cc2c1=O | 674 nM | > 6000 nM | 10000 nM | 
24 | C[C@@H](CO)n1cc(C(=O)O)c(=O)c2cc(Cc3cccc(Cl)c3F)ccc21 | 14.8 nM | 27.7 nM | 13700 nM | 
25 | O=C(O)c1c[nH]c2ccc(Cc3ccccc3F)cc2c1=O | 500 nM | 15900 nM | > 30000 nM | 
26 | Cn1cc(C(=O)C(=O)O)c(=O)c2cc(Cc3ccccc3)ccc21 | > 100000 nM | > 30000 nM | > 30000 nM | 

Row | Compound | IC50 [1] | EC50 [2] | CC50 at 120 h [3] | EC90 [4]
27 | O=C(O)c1cn(CCO)c2ccc(Cc3cccc(Cl)c3F)cc2c1=O |  | 80 nM | > 6000 nM | 
28 | CCC[C@@H](CO)n1cc(C(=O)O)c(=O)c2cc(Cc3cccc(Cl)c3F)ccc21 | 8.2 nM | 9.8 nM | 12500 nM | 
29 | COc1ccccc1Cc1ccc2[nH]cc(C(=O)O)c(=O)c2c1 | 1170 nM | > 6000 nM | 16600 nM | 
30 | NC(=O)c1c[nH]c2ccc(Cc3ccccc3)cc2c1=O | > 100000 nM | > 30000 nM | > 30000 nM | 
31 | C[C@H](CO)n1cc(C(=O)O)c(=O)c2cc(Cc3cccc(Cl)c3F)ccc21 | 38.3 nM | 116 nM | 14400 nM | 
32 | O=C(O)c1cn(CCO)c2c(F)cc(Cc3cccc(Cl)c3Cl)cc2c1=O | 34 nM | 530 nM | > 30000 nM | 
33 | NC(=O)CCn1cc(C(=O)O)c(=O)c2cc(Cc3cccc(Cl)c3Cl)ccc21 | 116 nM | 2040 nM | 15100 nM | 
34 | O=C(O)Cn1cc(C(=O)O)c(=O)c2cc(Cc3cccc(Cl)c3Cl)ccc21 | 32 nM | 13600 nM | > 30000 nM | 
35 | Cn1cc(C(=O)O)c(=O)c2cc(Cc3ccccc3)ccc21 | 2300 nM | > 30000 nM | > 30000 nM | 
36 | O=C(O)c1cn(CCO)c2ccc(Cc3cccc(F)c3Cl)cc2c1=O | 44 nM | 340 nM | > 6000 nM | 
37 | O=C(O)c1c[nH]c2ccc(Cc3ccccc3Cl)cc2c1=O | 410 nM | > 6000 nM | > 6000 nM | 
38 | Cn1cc(C(=O)O)c(=O)c2cc(Cc3cccc(Cl)c3Cl)ccc21 | 83 nM | 450 nM | 14400 nM | 
39 | O=C(O)c1cn([C@H](CO)c2ccccc2)c2ccc(Cc3cccc(Cl)c3F)cc2c1=O | 9.8 nM | 51.6 nM | 8700 nM | 
40 | O=C(O)/C(O)=C/C(=O)c1cccc(Cc2ccccc2)c1 |  | 440 nM | > 30000 nM | 
41 | O=C(O)c1cn([C@H](CO)C2CCCCC2)c2ccc(Cc3cccc(Cl)c3F)cc2c1=O | 5.6 nM | 7.3 nM | 7700 nM | 
42 | Cc1ccccc1Cc1ccc2[nH]cc(C(=O)O)c(=O)c2c1 | 1080 nM | > 6000 nM | 18500 nM | 
43 | O=C(O)c1cn(CCCO)c2ccc(Cc3cccc(Cl)c3Cl)cc2c1=O | 77 nM | 470 nM | 15100 nM | 
44 | O=C(O)c1c[nH]c2ccc(Cc3ccccc3C(F)(F)F)cc2c1=O | 720 nM | > 6000 nM | 14800 nM | 
45 | O=C(O)c1c[nH]c2ccc(Cc3cccc(Cl)c3)cc2c1=O | 800 nM | > 6000 nM | > 6000 nM | 
46 | O=C(O)c1cnc2ccc(Cc3ccccc3)cc2c1O |  | > 30000 nM | > 30000 nM | 
47 | O=C(O)c1c[nH]c2ccc(Cc3cccc(Cl)c3Cl)cc2c1=O | 70 nM | 3400 nM | 12600 nM | 
48 | O=C(O)c1cn(CCO)c2cc(Cl)c(Cc3cccc(Cl)c3Cl)cc2c1=O | 43 nM | 510 nM | > 6000 nM | 
49 | CCOC(=O)c1cnc2ccc(Cc3ccccc3)cc2c1O | > 100000 nM | > 30000 nM | > 30000 nM | 
50 | NCCn1cc(C(=O)O)c(=O)c2cc(Cc3cccc(Cl)c3Cl)ccc21 | 215 nM | 570 nM | 5300 nM | 
51 | COc1cc2c(cc1Cc1cccc(Cl)c1F)c(=O)c(C(=O)O)cn2[C@H](CO)C(C)C |  | 0.9 nM | 4000 nM | 9.8 nM
